In data set [1] the test system is Homo sapiens. The experiment in a line: Cmax in children of >6-12 yrs age at risk for fungal infection assessed as hydroxyitraconazole level at 2.5 mg/kg, iv in 0.1 g/kg hydroxypropyl-beta-cyclodextrin administered as single dose. The class given is ADME, organism-based. Conditions: in vivo. Also on record: dose 2.5 mg/kg, route intravenous. Summed up: (§1)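 Single constant-rate IV infusion over 1 h. Heparinised venous plasma was drawn predose and at 1–120 h (>2 yr) or 1–96 h (<2 yr, randomised to the itraconazole/metabolite arm), then stored at –20°C. Analysis used borate-buffered liquid-liquid extraction with internal standard, C18 HPLC and UV detection at 263 nm, linear 5–5,000 ng/ml. Individual Cmax was read by visual inspection, noncompartmental.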

Data set [2] in a line: Cmax in children of >6-12 yrs age at risk for fungal infection at 2.5 mg/kg, iv in 0.1 g/kg hydroxypropyl-beta-cyclodextrin administered as single dose. Conditions: human, in vivo. Also on record: dose 2.5 mg/kg, route intravenous. The class given is ADME, organism-based. Summed up: (§2)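 Single 1-h IV infusion. Plasma sampled from the contralateral limb predose and at 1–120 h (>2 y) or 1–96 h (<2 y). Itraconazole was extracted with internal standard and quantified by C18 HPLC with UV 263 nm detection, linear range 2–2,000 ng/ml. Noncompartmental analysis: Cmax by inspection, AUC0-24 by trapezoidal rule, AUC extrapolated via λz, CL and Vz from AUC0-∞.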

A short description of data set [3]: Cmax in human at risk for fungal infection at 2.5 mg/kg, iv in 0.1 g/kg hydroxypropyl-beta-cyclodextrin administered as single dose. Also on record: dose 2.5 mg/kg, route intravenous. The settings on record: in vivo. The class given is ADME, organism-based. Summed up:
as §2

Data set [4] can be described thus: Apparent volume of distribution in adolescents of >12-16 yrs age at risk for fungal infection at 2.5 mg/kg, iv in 0.1 g/kg hydroxypropyl-beta-cyclodextrin administered as single dose. Also on record: dose 2.5 mg/kg, route intravenous. The class given is ADME, organism-based. Conditions: human, in vivo. The essentials:
as §2

Data set [5] can be described thus: AUC (0 to 24 hrs) in infants of 0.6-2 yrs age at risk for fungal infection at 2.5 mg/kg, iv in 0.1 g/kg hydroxypropyl-beta-cyclodextrin administered as single dose. The class given is ADME, organism-based. Also on record: time < 24 hr, dose 2.5 mg/kg, route intravenous. The settings on record: human, plasma. Summed up:
as §2

The nature of data set [6]: Clearance in children of >6-12 yrs age at risk for fungal infection at 2.5 mg/kg, iv in 0.1 g/kg hydroxypropyl-beta-cyclodextrin administered as single dose. Conditions: human, in vivo. Also on record: dose 2.5 mg/kg, route intravenous. The class given is ADME, organism-based. Summed up:
as §2

A short description of data set [7]: Cmax in adolescents of >12-16 yrs age at risk for fungal infection at 2.5 mg/kg, iv in 0.1 g/kg hydroxypropyl-beta-cyclodextrin administered as single dose. Also on record: dose 2.5 mg/kg, route intravenous. Conditions: human, in vivo. The class given is ADME, organism-based. Summed up:
as §2

In data set [8] the test system is Homo sapiens. The experiment in a line: Half life in adolescents of >12-16 yrs age at risk for fungal infection assessed as hydroxyitraconazole level at 2.5 mg/kg, iv in 0.1 g/kg hydroxypropyl-beta-cyclodextrin administered as single dose. The class given is ADME, organism-based. Also on record: dose 2.5 mg/kg, route intravenous. Conditions: in vivo. The essentials:
(§3)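 Single 1-h constant-rate IV infusion. Venous plasma sampled predose and to 120 h (>2 y) or 96 h (<2 y), then stored at –20°C. Hydroxyitraconazole was measured by borate/isoamylalcohol-heptane extraction, HCl back-extraction, C18 HPLC and UV 263 nm, with a linear range of 5–5,000 ng/ml. Noncompartmental analysis: Cmax and tmax by inspection, AUC0-24 by trapezoidal rule.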

Data set [9] is described as follows: Half life in adolescents of >12-16 yrs age at risk for fungal infection at 2.5 mg/kg, iv in 0.1 g/kg hydroxypropyl-beta-cyclodextrin administered as single dose. The class given is ADME, organism-based. Also on record: dose 2.5 mg/kg, route intravenous. Conditions: human, in vivo. Summed up:
as §2

The subject of data set [10] is Homo sapiens. The experiment in a line: Tmax in infants of 0.6-2 yrs age at risk for fungal infection assessed as hydroxyitraconazole level at 2.5 mg/kg, iv in 0.1 g/kg hydroxypropyl-beta-cyclodextrin administered as single dose. The class given is ADME, organism-based. Also on record: dose 2.5 mg/kg, route intravenous. Conditions: in vivo. The essentials:
as §3

Data set [11] concerns Homo sapiens. The experiment in a line: AUC (0 to 24 hrs) in children of >2-6 yrs age at risk for fungal infection at 2.5 mg/kg, iv in 0.1 g/kg hydroxypropyl-beta-cyclodextrin administered as single dose. The class given is ADME, organism-based, Plasma. Also on record: time < 24 hr, dose 2.5 mg/kg, route intravenous. Conditions: in vivo. The essentials:
as §2

A short description of data set [12]: AUC (0 to 24 hrs) in adolescents of >12-16 yrs age at risk for fungal infection at 2.5 mg/kg, iv in 0.1 g/kg hydroxypropyl-beta-cyclodextrin administered as single dose. Conditions: human, plasma. The class given is ADME, organism-based. Also on record: time < 24 hr, dose 2.5 mg/kg, route intravenous. Summed up:
as §2

The test system of data set [13] is Homo sapiens. The data set is described as follows: AUC (0 to 24 hrs) in children of >2-6 yrs age at risk for fungal infection assessed as hydroxyitraconazole level at 2.5 mg/kg, iv in 0.1 g/kg hydroxypropyl-beta-cyclodextrin administered as single dose. The class given is ADME, organism-based, Plasma. Also on record: time < 24 hr, dose 2.5 mg/kg, route intravenous. Conditions: in vivo. The essentials:
as §3

A short description of data set [14]: Cmax in infants of 0.6-2 yrs age at risk for fungal infection at 2.5 mg/kg, iv in 0.1 g/kg hydroxypropyl-beta-cyclodextrin administered as single dose. The class given is ADME, organism-based. Also on record: dose 2.5 mg/kg, route intravenous. Conditions: human, in vivo. Summed up: as §2
Data set [15] has as its system Homo sapiens. The experiment in a line: Cmax in infants of 0.6-2 yrs age at risk for fungal infection assessed as hydroxyitraconazole level at 2.5 mg/kg, iv in 0.1 g/kg hydroxypropyl-beta-cyclodextrin administered as single dose. The class given is ADME, organism-based. Also on record: dose 2.5 mg/kg, route intravenous. The settings on record: in vivo. The essentials:
as §1

A short description of data set [16]: Clearance in adolescents of >12-16 yrs age at risk for fungal infection at 2.5 mg/kg, iv in 0.1 g/kg hydroxypropyl-beta-cyclodextrin administered as single dose. The class given is ADME, organism-based. Also on record: dose 2.5 mg/kg, route intravenous. The settings on record: human, in vivo. The essentials:
as §2

Data set [17] deals with Homo sapiens. The data set is described as follows: Toxicity in human at risk for fungal infection assessed as occurrence of adverse events at 2.5 mg/kg, iv in 0.1 g/kg hydroxypropyl-beta-cyclodextrin administered as single dose. Also on record: dose 2.5 mg/kg, route intravenous. Conditions: in vivo. The class given is organism-based. Summed up:
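Safety was assessed by medical history, physical examination, complete blood count, serum chemistry, liver function tests and urinalysis. These were done before the single 1-h IV infusion and again at study completion. Subjects stayed at the study facility through 24 h postdose.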

For data set [18], the system named is Homo sapiens. The data set is described as follows: Cmax in adolescents of >12-16 yrs age at risk for fungal infection assessed as hydroxyitraconazole level at 2.5 mg/kg, iv in 0.1 g/kg hydroxypropyl-beta-cyclodextrin administered as single dose. The class given is ADME, organism-based. Also on record: dose 2.5 mg/kg, route intravenous. The settings on record: in vivo. The essentials:
as §3

Data set [19] can be described thus: Cmax in children of >2-6 yrs age at risk for fungal infection at 2.5 mg/kg, iv in 0.1 g/kg hydroxypropyl-beta-cyclodextrin administered as single dose. The class given is ADME, organism-based. Also on record: dose 2.5 mg/kg, route intravenous. The settings on record: human, in vivo. The essentials:
as §2

Data set [20] in a line: Apparent volume of distribution in children of >2-6 yrs age at risk for fungal infection at 2.5 mg/kg, iv in 0.1 g/kg hydroxypropyl-beta-cyclodextrin administered as single dose. The class given is ADME, organism-based. Also on record: dose 2.5 mg/kg, route intravenous. Conditions: human, in vivo. Summed up:
as §2

Data set [21] deals with Homo sapiens. The data set is described as follows: Half life in children of >6-12 yrs age at risk for fungal infection assessed as hydroxyitraconazole level at 2.5 mg/kg, iv in 0.1 g/kg hydroxypropyl-beta-cyclodextrin administered as single dose. Conditions: in vivo. The class given is ADME, organism-based. Also on record: dose 2.5 mg/kg, route intravenous. The essentials:
as §3

The nature of data set [22]: Half life in children of >2-6 yrs age at risk for fungal infection at 2.5 mg/kg, iv in 0.1 g/kg hydroxypropyl-beta-cyclodextrin administered as single dose. The class given is ADME, organism-based. Also on record: dose 2.5 mg/kg, route intravenous. Conditions: human, in vivo. Summed up: as §2

As a reminder, the Cmax is the highest concentration seen after dosing. A word on the AUC(0-t): it is the area under the concentration-time curve up to a stated or last time point. In general, clearance refers to the volume of plasma or blood freed of the substance per unit of time. What is called half-life is the time needed for the level to fall by half in the phase considered. Lower therefore signals rapid decline. What is called Tmax is the time at which the peak concentration occurs. The AUC is concentration integrated over time. For `CCC(C)n1ncn(-c2ccc(N3CCN(c4ccc(OCC5COC(Cn6cncn6)(c6ccc(Cl)cc6Cl)O5)cc4)CC3)cc2)c1=O` (configuration not stated) [ITRACONAZOLE], the Cmax amounted to 277 ng/mL in the data set with Homo sapiens [1]; 785 ng/mL in data set [2]; 1020 ng/mL in data set [3]; 806 ng/mL in data set [7]; 827 ng/mL in [14]; 265 ng/mL in the data set on Homo sapiens [15]. For the same compound, the Cmax in the data set on Homo sapiens [18] amounted to 321 ng/mL; in data set [19], 1550 ng/mL. For the same compound, the Vd in data set [4] was 28.5 L/kg; in [20], 8.3 L/kg. The AUC(0-t) at 24 h in data set [5] worked out at 2120 ng·h/mL; in data set [12] it was 2670 ng·h/mL. For the same compound, the clearance in data set [6] is 10.3 mL/min/kg; in data set [16] it was 12.9 mL/min/kg. Moreover, the t1/2 with Homo sapiens [8] came to 12.3 h; with Homo sapiens [21], 14.3 h. Moreover, the results for the half-life in data set [9] and in data set [22] were 29 h and 14 h, respectively. Moreover, the Tmax with Homo sapiens [10] worked out at 4 h. In addition, the values for the AUC in the data set on Homo sapiens [11] and in the data set on Homo sapiens [13] were 9510 ng·h/mL and 4249 ng·h/mL, respectively. For the same compound, in the data set on Homo sapiens [17], the Activity result is given as “Toxic”.

The record behind these values is ChEMBL document CHEMBL1155155, “Single-dose pharmacokinetics of intravenous itraconazole and hydroxypropyl-beta-cyclodextrin in infants, children, and adolescents” (Antimicrob Agents Chemother, 2007).
